Laboratory results taken from the EternaBench riboswitch data.

Tested on: MS2 coat protein
Test: apparent Kd, MS2 coat protein; higher = weaker binding; RNA-MaP array; FMN 200 µM where present
Outline: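 On Illumina sequencing-chip clusters, designs were transcribed by stalled E. coli RNA polymerase and titrated with SNAP-549-labelled MS2 coat protein (0.7 or 1.5 nM, doubling to 3 µM), without and then with constant ligand, in 100 mM Tris-HCl pH 7.5, 80 mM KCl, 4 mM MgCl2, BSA, DTT, yeast tRNA and Tween-20. Apparent Kd is the median of filtered per-cluster curve fits to green signal normalised to red-channel RNA signal and control-cluster median Fmax.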

[1] = designed as: OFF switch for flavin mononucleotide, no ligand
[2] = ligand present: flavin mononucleotide, designed as: OFF switch for flavin mononucleotide
[3] = designed as: ON switch for flavin mononucleotide, no ligand
[4] = ligand present: flavin mononucleotide, designed as: ON switch for flavin mononucleotide

| Sequence | apparent Kd [1] [nM] | apparent Kd [2] [nM] | apparent Kd [3] [nM] | apparent Kd [4] [nM] |
| --- | --- | --- | --- | --- |
| CUUAGGUGAGGAUAUUAGUAGUAAAUGAAUAAAAUUAUUACUGAGAAGGCACAUGAGGAUCACCCAUGUUCCUC | 35.8 | 444 |  |  |
| ACAUACUCUCGAGGAUAUCGUAUGGAAAAGAAACGAGAAGGCGAAUGUUAAUUUCUAAUACAUGACAUGAGGAUCACCCAUGUA |  |  | 30.4 | 27.3 |
| AGGCGACAUGAGGAUCACCCAUGUGAGGAUAUCGAACUCUACUGUUGUGAGAGUAAGGCGAGAAGGCACACAGU | 22.7 | 25.3 |  |  |
| UCCUUCUGUUGAGGAUAUGUAAGACAGCGACUGCUAUUGCGGCACGCUGAUACAGAAGGCAACAUGAGGAUCACCCAUGUUCAA | 22.9 | 199 |  |  |
| CGGCAUGUCUGAGGAUAUCUGCACGUUUAGUGCAGAGAAGGCAGAACAUGAGGAUCACCCAUGUAGAUCAUUAACCGAUUAAUU | 228 | 337 |  |  |
| UCGAUGCGAGGAUAUACAAGGGCAACUACUGCCGCUAUAUAACAUGAGGAUCACCCAUGUAGAAGGCGCAUAUA | 22.1 | 30.2 |  |  |
| UAUAUAUAGUAAGGAUAUGUAAAUAUUUUAUAAACAGAAGGUACUGACAUGAGGAUCACCCAUGUUUUAGUGUGGGCAUGUAGA | 79.2 | 139 |  |  |
| GGUACUCAAAGAGUACCAAUACGAACAUGAGGAUCACCCAUGUAGGAUAUGCUACUCAAAGAGUAGCAGAAGGACAUGUGCUUA | 25.9 | 135 |  |  |
| GGGUACAUCGGAGGAUAUCAUGUAAAUACAUGAGGAUCACCCAUGUCGAUGGCGACAUCGGAGAUUGAGAAGGCCGAUGUACCG |  |  | 448 | 12.3 |
| GGUUGGCGAGGAUAUACAUGAGGAUCACCCAUGUGGUCCUGUGGCUGAUCUUGCCUUUGUAGAAGGCGCGGAUC | 49.7 | 53.6 |  |  |
| UUAAUUUGAUGAUAUUAUGACAUUAGAAGGCUGUACAUGUUGAUACAUGAGGAUCACCCAUGUAUAGAGGAUAUAGACAAUUUU | 40.9 | 91.7 |  |  |
| GCGAAUAACGAGGAUAUCGUAUCGGAAACGAUACGAGAAGGUGUAACAUGAGGAUCACCCAUGUUCCUCAACGC | 37.5 | 36.4 |  |  |
| GGUAGCAACACAGGAUAUGCUAUCCUUUGGGUAGCAGAAGGGUGAAACAUGAGGAUCACCCAUGUGCUGCCAGGGCGUGAGCCC |  |  | 1800 | 136 |
| ACCAUUUACUAAUCCUCUAUACAUGAGGAUCACCCAUGUUUUGAGGAUAUCAGCGUGAAACACGCUGAGAAGGCAAAACAUUCG | 73.5 | 104 |  |  |
| AAUCAACGAAUACCAGGGCAUUAAUGAGAAGGCCAAUCACAUGAGGAUCACCCAUGUACGAGAGUGGAGGAUAUCAGUGGGCCG |  |  | 111 | 11.3 |
| AAUCCACAUGAGGAUCACCCAUGUCAGGAUAUCGCGCGCGCGUUUUCGGUCUCGCGCGCGAGAAGGGACGGCUG | 24 | 48.2 |  |  |
| GUACAGUAGUGAGGAUAUACGAGAUCGAUAGAUCGGCGAUCCAUAUAUACAUGAGGAUCACCCAUGUAGAAGGCACUUCUGUAC | 7.7 | 104 |  |  |
| CUAGACAGAUCAGGAUAUCAUCGCAUGGUGCAUCCCUGUGAUUACAUGAGGAUCACCCAUGUGCAUGAGAAGGGAUUACUAUGU | 46.5 | 13.1 |  |  |
| GAAAAGAAAGGAUAUACAGGGAAAUGAACCGCACGUAAACCACAUGAGGAUCACCCAUGUAGAAGGUUCAGUGC | 10.7 | 14.4 |  |  |
| CCGCAGUUAGGAUAUACAUGAGGAUCACCCAUGUGUCCAUCUGUAAUAAGACAGGAUAGUAGAAGGAACUGGCG | 14.8 | 25.9 |  |  |
| UCCGCUAUCUAGAAGGAUAUGCGUAUAUAAACAUGAGGAUCACCCAUGUACCGGCGAAAACCGGUGCAGAAGGUUUAGCUAGUGA |  |  | 431 | 65.7 |
| GCGUCACAAUUAGAACCAAUACGAACAUGAGGAUCACCCAUGUAGGAUAUGCUAGAAGUUGAGUUGCAGAAGGACAUUUAUCGC | 10.6 | 9.8 |  |  |
| AAUAAACAUGAGGAUCACCCAUGUAAGGAUAUGCGAACAAUAAGAAGACAAUAAUAAAGCAGAAGGUACAAGAG | 78.1 | 96.2 |  |  |
| UUGGACGUCGUAGGAUAUGUAGGAUAUUCCUACAUGAGGAUCACCCAUGUUGACAUGCAAGAAGGACAGAAGGACGAUGUCCAU |  |  | 240 | 6.54 |
| UGUUGUAUUACAGGAUAUCUAUGAUUUUGAUUUAGAGAAGGGUAUUCACAUGAGGAUCACCCAUGUAUAUACGAGGAAGUUGUG |  |  | 51.2 | 54.4 |
| UAUGAGCGAGGAUAUGCUUGGGACUGUCGGAAUGUGGCGGGACAUGAGGAUCACCCAUGUAGAAGGCGCGAGCG | 95.1 | 212 |  |  |
| ACAAGACAUGAGGAUCACCCAUGUAAAGAAAACGCAGGAUAUGCAAAAAAAUUCAUGGGUGCAGAAGGGCGAAAAA |  |  | 68.1 | 322 |
